Where “and” joins values, the source holds several entries; their conditions need not be identical. Equal values may be shown once.
Tested on: U2OS
Experiment: Multiplex assay against U2OS
Format: toxicity, cell-based
Details: human
How it was run: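 With compound added, live cells were imaged on a CQ1 microscope at 37°C and 5% CO2; staining with Hoechst33342, BioTracker Green Microtubule Cytoskeleton Dye, MitoTracker Red and Annexin V Alexa Fluor 680 had been done at seeding. The CellPathfinder machine-learning gating scheme split cells into Hoechst high-intensity objects or normal cells, normal cells into healthy, pyknosed or fragmented nuclei, and pyknosed cells into mitotic or apoptotic. The tubulin, mitochondrial-mass and membrane-permeability phenotypes are per cents of healthy-nucleus cells.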

[1] = 12 h, 1 µM, compound concentration 1 uM, replicate 1
[2] = 12 h, 1 µM, compound concentration 1 uM, replicate 2
[3] = 12 h, 10 µM, compound concentration 10 uM, replicate 1
[4] = 12 h, 10 µM, compound concentration 10 uM, replicate 2
[5] = 24 h, 1 µM, compound concentration 1 uM, replicate 1
[6] = 24 h, 1 µM, compound concentration 1 uM, replicate 2
[7] = 24 h, 10 µM, compound concentration 10 uM, replicate 1
[8] = 24 h, 10 µM, compound concentration 10 uM, replicate 2
[9] = 48 h, 10 µM, compound concentration 10 uM, replicate 1
[10] = 48 h, 10 µM, compound concentration 10 uM, replicate 2

`C[C@@]1(C(=O)Nc2ccc(F)nc2)CCCN1c1nc(Nc2cc(C3CC3)n[nH]2)c2cccn2n1` [BMS-754807] was tested, and the “Population Apoptotic (%)” value [1] was 25%, the “Population Fragmented Nuclei (%)” value [1] was 8% and the “Population Healthy Nuclei (%)” value [1] was 75%. For the same compound, the “Population Hoechst High Intensity Objects (%)” value [1] was 4%, the “Population Membrane Permeable-Phenotype (%)” value [1] was 61% and the “Population Mitochondria Different-Phenotype (%)” value [1] was 10%. For the same compound, the “Population Mitotic Cells (%)” value [1] was 74%, the “Population Normal (%)” value [1] was 95% and the “Population Pyknosed Nuclei (%)” value [1] was 15%. For the same compound, the “Population Tubulin-Different-Phenotype (%)” value [1] was 78%, the “Total Cell Count” value [1] was 181 and the “Population Apoptotic (%)” value [2] was 16%. The “Population Fragmented Nuclei (%)” value [2] was 36%, the “Population Healthy Nuclei (%)” value [2] was 56% and the “Population Hoechst High Intensity Objects (%)” value [2] was 27%. For the same compound, the “Population Membrane Permeable-Phenotype (%)” value [2] was 45%, the “Population Mitochondria Different-Phenotype (%)” value [2] was 25% and the “Population Mitotic Cells (%)” value [2] was 83%. The “Population Normal (%)” value [2] was 72%, the “Population Pyknosed Nuclei (%)” value [2] was 7% and the “Population Tubulin-Different-Phenotype (%)” value [2] was 62%. For the same compound, the “Total Cell Count” value [2] was 117, the “Population Apoptotic (%)” value [3] was 41% and 56% and the “Population Fragmented Nuclei (%)” value [3] was 10% and 4%. For the same compound, the “Population Healthy Nuclei (%)” value [3] was 65% and 86%, the “Population Hoechst High Intensity Objects (%)” value [3] was 6% and 2% and the “Population Membrane Permeable-Phenotype (%)” value [3] was 6% and 9%. The “Population Mitochondria Different-Phenotype (%)” value [3] was 71% and 27%, the “Population Mitotic Cells (%)” value [3] was 58% and 43% and the “Population Normal (%)” value [3] was 93% and 97%. The “Population Pyknosed Nuclei (%)” value [3] was 24% and 8%, the “Total Cell Count” value [3] was 191 and 183 and the “Population Apoptotic (%)” value [4] was 33%. For the same compound, the “Population Fragmented Nuclei (%)” value [4] was 15% and 11%, the “Population Healthy Nuclei (%)” value [4] was 58% and 80% and the “Population Hoechst High Intensity Objects (%)” value [4] was 13% and 9%. The “Population Membrane Permeable-Phenotype (%)” value [4] was 22% and 16%, the “Population Mitochondria Different-Phenotype (%)” value [4] was 70% and 40% and the “Population Mitotic Cells (%)” value [4] was 66%. The “Population Normal (%)” value [4] was 86% and 90%, the “Total Cell Count” value [4] was 53 and 85 and the “Population Apoptotic (%)” value [5] was 38%. The “Population Fragmented Nuclei (%)” value [5] was 15%, the “Population Healthy Nuclei (%)” value [5] was 60% and the “Population Hoechst High Intensity Objects (%)” value [5] was 4%. For the same compound, the “Population Membrane Permeable-Phenotype (%)” value [5] was 63%, the “Population Mitochondria Different-Phenotype (%)” value [5] was 32% and the “Population Mitotic Cells (%)” value [5] was 61%. For the same compound, the “Population Normal (%)” value [5] was 95%, the “Population Pyknosed Nuclei (%)” value [5] was 24% and the “Population Tubulin-Different-Phenotype (%)” value [5] was 78%. The “Total Cell Count” value [5] was 181, the “Population Apoptotic (%)” value [6] was 40% and the “Population Fragmented Nuclei (%)” value [6] was 41%. The “Population Healthy Nuclei (%)” value [6] was 47%, the “Population Hoechst High Intensity Objects (%)” value [6] was 20% and the “Population Membrane Permeable-Phenotype (%)” value [6] was 41%. The “Population Mitochondria Different-Phenotype (%)” value [6] was 30%, the “Population Mitotic Cells (%)” value [6] was 60% and the “Population Normal (%)” value [6] was 79%. The “Population Pyknosed Nuclei (%)” value [6] was 10%, the “Population Tubulin-Different-Phenotype (%)” value [6] was 51% and the “Total Cell Count” value [6] was 114. For the same compound, the “Population Apoptotic (%)” value [7] was 28% and 49%, the “Population Fragmented Nuclei (%)” value [7] was 11% and 15% and the “Population Healthy Nuclei (%)” value [7] was 76% and 54%. For the same compound, the “Population Hoechst High Intensity Objects (%)” value [7] was 5% and 8%, the “Population Membrane Permeable-Phenotype (%)” value [7] was 11% and 8% and the “Population Mitochondria Different-Phenotype (%)” value [7] was 51% and 74%. The “Population Mitotic Cells (%)” value [7] was 71% and 50%, the “Population Normal (%)” value [7] was 94% and 91% and the “Population Pyknosed Nuclei (%)” value [7] was 11% and 30%. For the same compound, the “Total Cell Count” value [7] was 187 and 184, the “Population Fragmented Nuclei (%)” value [8] was 17% and 12% and the “Population Healthy Nuclei (%)” value [8] was 47% and 74%. For the same compound, the “Population Hoechst High Intensity Objects (%)” value [8] was 9% and 11%, the “Population Membrane Permeable-Phenotype (%)” value [8] was 22% and the “Population Mitochondria Different-Phenotype (%)” value [8] was 59% and 45%. The “Population Mitotic Cells (%)” value [8] was 62% and 90%, the “Population Normal (%)” value [8] was 90% and 88% and the “Population Pyknosed Nuclei (%)” value [8] was 34% and 12%. The “Population Tubulin-Different-Phenotype (%)” value [8] was 77% and 28%, the “Total Cell Count” value [8] was 51 and 89 and the “Population Apoptotic (%)” value [9] was 72%. The “Population Fragmented Nuclei (%)” value [9] was 26%, the “Population Healthy Nuclei (%)” value [9] was 21% and the “Population Hoechst High Intensity Objects (%)” value [9] was 11%. For the same compound, the “Population Membrane Permeable-Phenotype (%)” value [9] was 13%, the “Population Mitochondria Different-Phenotype (%)” value [9] was 75% and the “Population Mitotic Cells (%)” value [9] was 27%. For the same compound, the “Population Normal (%)” value [9] was 88%, the “Population Pyknosed Nuclei (%)” value [9] was 52% and the “Population Tubulin-Different-Phenotype (%)” value [9] was 88%. The “Total Cell Count” value [9] was 193, the “Population Apoptotic (%)” value [10] was 66% and the “Population Fragmented Nuclei (%)” value [10] was 25%. The “Population Healthy Nuclei (%)” value [10] was 30%, the “Population Hoechst High Intensity Objects (%)” value [10] was 20% and the “Population Membrane Permeable-Phenotype (%)” value [10] was 91%. For the same compound, the “Population Mitochondria Different-Phenotype (%)” value [10] was 83%, the “Population Mitotic Cells (%)” value [10] was 33% and the “Population Normal (%)” value [10] was 80%. For the same compound, the “Population Pyknosed Nuclei (%)” value [10] was 45%, the “Population Tubulin-Different-Phenotype (%)” value [10] was 91% and the “Total Cell Count” value [10] was 50.

`O=C(NCCN1CCOCC1)c1ccc2c(c1)C(=O)c1ccc(Nc3ccc(F)c(NC(=O)c4ccccc4)c3)cc1CC2` [FS-694] was tested, and the “Population Apoptotic (%)” value [3] was 75% and 25%, the “Population Healthy Nuclei (%)” value [3] was 83% and 54% and the “Population Membrane Permeable-Phenotype (%)” value [3] was 67% and 52%. For the same compound, the “Population Mitochondria Different-Phenotype (%)” value [3] was 18% and 50%, the “Population Mitotic Cells (%)” value [3] was 25% and 74% and the “Population Normal (%)” value [3] was 95% and 53%. For the same compound, the “Population Pyknosed Nuclei (%)” value [3] was 8% and 13%, the “Population Tubulin-Different-Phenotype (%)” value [3] was 48% and 88% and the “Total Cell Count” value [3] was 178 and 187. The “Population Fragmented Nuclei (%)” value [4] was 40% and 27%, the “Population Healthy Nuclei (%)” value [4] was 47% and 65% and the “Population Membrane Permeable-Phenotype (%)” value [4] was 53% and 54%. The “Population Mitotic Cells (%)” value [4] was 60% and 90%, the “Population Normal (%)” value [4] was 47% and 90% and the “Population Pyknosed Nuclei (%)” value [4] was 11% and 7%. For the same compound, the “Total Cell Count” value [4] was 150 and 127, the “Population Apoptotic (%)” value [7] was 37% and 42% and the “Population Healthy Nuclei (%)” value [7] was 48% and 84%. The “Population Membrane Permeable-Phenotype (%)” value [7] was 54% and 41%, the “Population Mitotic Cells (%)” value [7] was 62% and 57% and the “Population Normal (%)” value [7] was 55% and 95%. The “Population Pyknosed Nuclei (%)” value [7] was 23% and 8%, the “Total Cell Count” value [7] was 224 and 170 and the “Population Apoptotic (%)” value [8] was 50%. The “Population Fragmented Nuclei (%)” value [8] was 45% and 17%, the “Population Healthy Nuclei (%)” value [8] was 39% and 76% and the “Population Membrane Permeable-Phenotype (%)” value [8] was 62% and 37%. The “Population Mitotic Cells (%)” value [8] was 50%, the “Population Normal (%)” value [8] was 47% and 91% and the “Population Pyknosed Nuclei (%)” value [8] was 14% and 5%. For the same compound, the “Total Cell Count” value [8] was 160 and 131.

— ChEMBL document CHEMBL4689842, “EUbOPEN Chemogenomics Library wave 1” (2021)
